Measured values published in the EternaBench riboswitch data.

Test system: MS2 coat protein
Test: apparent Kd, MS2 coat protein; higher = weaker binding; RNA-MaP array
Procedure, shortened: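 In Tris-HCl pH 7.5 buffer with KCl, MgCl2, BSA, DTT, tRNA and Tween20, with or without input ligand, fluorescently labeled MS2 coat protein at 1.5 nM to 3 μM was incubated at room temperature with designed RNAs. The RNAs had been transcribed on an Illumina sequencing chip from sequenced DNA templates, and incubation ran 0.8–1.5 h at the lowest to 10–20 min at the highest concentrations. Apparent Kd is the median of binding-curve fits for individual clusters. Designs measured on fewer than 10 clusters were excluded.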

[1] = designed as: ON switch for flavin mononucleotide, no ligand
[2] = ligand present: flavin mononucleotide, designed as: ON switch for flavin mononucleotide
[3] = designed as: ON switch for tryptophan, no ligand
[4] = ligand present: tryptophan, designed as: ON switch for tryptophan
[5] = designed as: OFF switch for flavin mononucleotide, no ligand
[6] = ligand present: flavin mononucleotide, designed as: OFF switch for flavin mononucleotide
[7] = designed as: OFF switch for theophylline, no ligand
[8] = ligand present: theophylline, designed as: OFF switch for theophylline
[9] = designed as: ON switch for theophylline, no ligand
[10] = ligand present: theophylline, designed as: ON switch for theophylline
[11] = designed as: OFF switch for tryptophan, no ligand
[12] = ligand present: tryptophan, designed as: OFF switch for tryptophan

With “ACUCGAUUACACAACCCGACAUGAGGAUCACCCAUGUAUCCGAGAAGGGCUAAUAUAUUCAGGAAGCAGGAUAUCGAAUCAAUA” the “apparent Kd” value [1] was 87.5 nM and the “apparent Kd” value [2] was 50.5 nM.
“GAUAACAUGAGGAUCACCCAUGUGGCGUCGCGAGGACCGGUACGGCCGCCACUCGGCAGUUCAACUCGAAUAUAGUGAUCGAAGU” was tested, and the “apparent Kd” value [3] was 138 nM and the “apparent Kd” value [4] was 87.5 nM.
For “CCGGUCCACUAGGAUAUGCGGAGUGUAUAUCACGCAGAAGGAGUCACAUGAGGAUCACCCAUGUGCGUGGGUUG”, the “apparent Kd” value [5] was 9.4 nM and the “apparent Kd” value [6] was 9.16 nM.
“GCAGUAAGAGAGGAUAUGAUGGACGCAAGGGCGUCAGAAGGCUCUACAUGAGGAUCACCCAUGUGAAGUUCAUA” was tested, and the “apparent Kd” value [5] was 6.12 nM and the “apparent Kd” value [6] was 6.52 nM.
In the case of “AACUAACAUAGUUAACAACAUGAGGAUCACCCAUGUCGCAUGUAGGAUAUGGUAGAGGACACAACCCAGAAGGACAUAACAUAA”, the “apparent Kd” value [1] was 41.9 nM and the “apparent Kd” value [2] was 22.9 nM.
With “GUACGGUGAGGAUAUCGUUAAGAUGUGGACAGGCCUACAUACGAGAAGGCACAUGAGGAUCACCCAUGUUCAUA” the “apparent Kd” value [5] was 21.5 nM and the “apparent Kd” value [6] was 18.8 nM.
In the case of “ACUCGGCAUCAUGAUACCAGAGAGCCCGAGAUGCCUUAACACAUGAGGAUCACCCAUGUACUCCCUUGGCAGCAUCAUGCACUAU”, the “apparent Kd” value [7] was 19.4 nM and the “apparent Kd” value [8] was 24.4 nM.
“CACGCCAGAUCUCAGGAUAUCCCACAUCAAACAUGAGGAUCACCCAUGUGACAUAUAUAGAACAUGGAGAAGGGAGCACAUGCGGC” was tested, and the “apparent Kd” value [1] was 209 nM and the “apparent Kd” value [2] was 113 nM.
“ACCUAGAGAUAGAAGGUUUAUAUGACCCUACAUGAGGAUCACCCAUGUUGUGGUAUUAUUCGUGAAAAGGAUAUAUCCCGUGAC” was tested, and the “apparent Kd” value [1] was 7.6 nM and the “apparent Kd” value [2] was 7.52 nM.
For “CAUGAUAAGUUGGAUACCAGCAUAUGGAACAACAUGAGGAUCACCCAUGUCAAAUGACAUUGCCCUUGGCAGCCACCUACUGUCA”, the “apparent Kd” value [9] was 20.3 nM and the “apparent Kd” value [10] was 11.1 nM.
In the case of “UUUUACAUGAGGAUCACCCAUGUGCGGCGCCGAGGACCGGUACGGCCGCCACUCGCAUGGGCAUGCCGCGAUAUCAUUCCUGAAC”, the “apparent Kd” value [3] was 96.2 nM and the “apparent Kd” value [4] was 103 nM.
With “CACAACGGUAGUUAGGAUAUCCAUAUGCGUACAUGAGGAUCACCCAUGUAAUUACAGAAAUGAUAGGAGAAGGAACGCAUCCGAAA” the “apparent Kd” value [1] was 33.3 nM and the “apparent Kd” value [2] was 21 nM.
For “GGUGACCCUGUUCCACAUGAGGAUCACCCAUGUUACCACUAUUAGGAUAUGCUUACAUGUACACUGCAGAAGGAAUAGGUAAGA”, the “apparent Kd” value [5] was 103 nM and the “apparent Kd” value [6] was 442 nM.
“AUGAGUGGCCUGACAUGAGGAUCACCCAUGUCAAAUAAUGCAAGAAGGGACCUUUAUUCAAGGUGUCAGGAUAUUGAUUAAACC” was tested, and the “apparent Kd” value [1] was 15.8 nM and the “apparent Kd” value [2] was 12.9 nM.
In the case of “CGCUACAUGAGGAUCACCCAUGUUACUCCGCGAGGACCGGUACGGCCGCCACUCGGCAGUUUGCGCCGCCGGAGGCACUCUUCAG”, the “apparent Kd” value [3] was 27 nM and the “apparent Kd” value [4] was 33.1 nM.
In the case of “UAAUAUGGAGGAUAUAAAGUCGAAGACAUGAGGAUCACCCAUGUCCUUGGUUGAAAGAGGUUAGAAGGCCAUAGUA”, the “apparent Kd” value [5] was 9.47 nM and the “apparent Kd” value [6] was 9.66 nM.
In the case of “CUCUAUCAGCAAGGAUAUGGGAGGUGUCGAGUUCCAGAAGGUGCACAUGAGACAUGAGGAUCACCCAUGUUGUGUAGUCCUCGA”, the “apparent Kd” value [5] was 10.8 nM and the “apparent Kd” value [6] was 26.5 nM.
With “GGUCCGACAACAGGAUAUGUCAUACGCUAAUGAACAGAAGGGUUACAUGAGGAUCACCCAUGUGCUUACACAUGCUCCGGAGCA” the “apparent Kd” value [1] was 10.8 nM and the “apparent Kd” value [2] was 17.1 nM.
For “AAUAAACGAGGAUAUACAGAUCAAGAUUAUCUAGUGAUCCUACAUGAGGAUCACCCAUGUAGAAGGCGAGAACA”, the “apparent Kd” value [5] was 51.1 nM and the “apparent Kd” value [6] was 66.7 nM.
With “GCAUACAGCAAGAAGGUGGCAUCGACUAUGGCCCAAGGAUAUUGCGGUACUACAUGAGGAUCACCCAUGUGUUCAUGAUUAUAG” the “apparent Kd” value [1] was 35.5 nM and the “apparent Kd” value [2] was 30.2 nM.
“AUUCAUCUCUAGAAGGGACUGCACAAAACACAGAAUUCUUACAUGAGGAUCACCCAUGUUGUGGGUCAGGAUAUAGGCAGGCCA” was tested, and the “apparent Kd” value [1] was 25.3 nM and the “apparent Kd” value [2] was 20.1 nM.
For “GAUGGAAUAAGAGAUACCAGACACAAUUUAGCAUGUAUAUACAUGAGGAUCACCCAUGUAGUCCCUUGGCAGCUCUGGUUAGUGU”, the “apparent Kd” value [7] was 26.5 nM and the “apparent Kd” value [8] was 26.7 nM.
For “UAGGUACAUGAGGAUCACCCAUGUCCUAUUACUACAGGAUAUAGCGUGCCUAGAUGGGUGCUAGAAGGGUAGAUCU”, the “apparent Kd” value [1] was 20.7 nM and the “apparent Kd” value [2] was 9.13 nM.
With “UCUGCGUCAGUCAGGAUAUGUUGCCAAAUUAUGGCACAGAAGGGACAUGAGGAUCACCCAUGUAGCGUCUCCGU” the “apparent Kd” value [5] was 10.2 nM and the “apparent Kd” value [6] was 10.4 nM.
For “AAAAGACAUGAGGAUCACCCAUGUAGAGAUACCAGAUGCAUGGACAUCCCUUGGCAGCUCGUCACUUUCUAUAUUUUCCAGACGC”, the “apparent Kd” value [9] was 46.9 nM and the “apparent Kd” value [10] was 21.9 nM.
With “UGUUUACAUGAGGAUCACCCAUGUGUUAUCGUAUUAGGAUAUGCAUGACGAUGAUUUUCGGCAGAAGGAAUGCGCA” the “apparent Kd” value [1] was 439 nM and the “apparent Kd” value [2] was 101 nM.
For “UGAAUGCACCAGAAGGCUGGAAGAGUAUUUAACAGAGGAUAUGGAACAUAAAGAUCACAUGAGGAUCACCCAUGUACACAUAAC”, the “apparent Kd” value [1] was 34.5 nM and the “apparent Kd” value [2] was 11.1 nM.
With “CGAACGGGCCACACUACAUGAGGAUCACCCAUGUUCGAAGAUAGAAGGUGUAGCUGGCCUCGUUACAAGGAUAUAUCUUAUACC” the “apparent Kd” value [5] was 29.2 nM and the “apparent Kd” value [6] was 27.4 nM.
With “UUGUGGUAGGCGCAUACUCAUUUAUACAAGCGAGGACCGGUACGGCCGCCACUCGGAAUAAAACAUGAGGAUCACCCAUGUACCG” the “apparent Kd” value [11] was 13.7 nM and the “apparent Kd” value [12] was 19.1 nM.
With “AAGCGCAAAGGAUAUAGCCGAUCCAACAUGAGGAUCACCCAUGUGACUUCCGACAUCAAGCUAGAAGGUUGAUGCA” the “apparent Kd” value [5] was 47.6 nM and the “apparent Kd” value [6] was 41 nM.
In the case of “UGUAUAGCCACUCAGGAUAUAGUUCAUCACACAUGAGGAUCACCCAUGUUACCAAUAUCAUCUGACUAGAAGGGAGAGACUUGCGU”, the “apparent Kd” value [1] was 13.4 nM and the “apparent Kd” value [2] was 9.17 nM.
“AUCACAUGAGGAUCACCCAUGUUAGGUAGAUGCAGUAAAGUCUAGGAUAUAAGCUUGUGAAGUAGUUAGAAGGAGACACAUGAG” was tested, and the “apparent Kd” value [5] was 22.9 nM and the “apparent Kd” value [6] was 18.3 nM.
With “AAAUAAAUAGCAGGAUAUGGGAAACAUGAGGAUCACCCAUGUCAUAAAUAGCGAAAAUAACACAUCCAGAAGGGCAAGAAUCAA” the “apparent Kd” value [1] was 412 nM and the “apparent Kd” value [2] was 137 nM.
For “GUGCUGAAUACGUAGGAUAUAGUGUGUGCGACAUGAGGAUCACCCAUGUAAAUUGCCCAUCAGAGCUAGAAGGACGAAUCUUCGUG”, the “apparent Kd” value [1] was 15.5 nM and the “apparent Kd” value [2] was 8.78 nM.
“ACACAUGAGGAUCACCCAUGUCGUGAGAGCUCAGUCGUGCGUUAGGAUAUCAUUCUGUUAGUGUUUGAGAAGGAACGGGUAACC” was tested, and the “apparent Kd” value [5] was 50.1 nM and the “apparent Kd” value [6] was 43.3 nM.
With “UAUAGGACUUAAGGAUAUGGCACCGGUGUCCCGCCAGAAGGUAAGGACCACACAUGAGGAUCACCCAUGUUCUCGAGAAUGGGA” the “apparent Kd” value [1] was 145 nM and the “apparent Kd” value [2] was 112 nM.
“UUUACAUGAGGAUCACCCAUGUUCCCUUGUGACACGUUUUUCAGAAGGACAGGCAUAAUUUGGAUGUAGGAUAUGAAUUAGUGC” was tested, and the “apparent Kd” value [5] was 24.9 nM and the “apparent Kd” value [6] was 21.9 nM.
“UUGCAAGUAGGAUAUAGUAGCGAAUACAUGAGGAUCACCCAUGUAGCCAGUGUAUUGCUUCUAGAAGGACUUCUCC” was tested, and the “apparent Kd” value [5] was 29.3 nM and the “apparent Kd” value [6] was 34.9 nM.
In the case of “GGAAGUGUCUAGGAUAUCCUUCGAUCUAUGGCAGGAGAAGGAGAUACAUGAGGAUCACCCAUGUAGGUACGGGC”, the “apparent Kd” value [5] was 7.1 nM and the “apparent Kd” value [6] was 6.75 nM.
In the case of “UGAACGUCAAGGCAGGAUAUUCUCAAGACAACAUGAGGAUCACCCAUGUUACAACGAUAAAUGAUGAAGAAGGGCCAGGGAUCAUA”, the “apparent Kd” value [1] was 11.8 nM and the “apparent Kd” value [2] was 6.33 nM.
“UGGAACAGUGUAAGGAUAUGGUACAAAAUAAACUCCCAGAAGGUACAUGAGGAUCACCCAUGUUAAUAAGACAA” was tested, and the “apparent Kd” value [5] was 13.7 nM and the “apparent Kd” value [6] was 13.6 nM.
In the case of “GCGGGUUACCCAGAAUGAGAAACAUGAGGAUCACCCAUGUAGAAGGAUAUAGAGUCUUGGUCUGCCUAGAAGGUCUAUAAUUGA”, the “apparent Kd” value [5] was 20.5 nM and the “apparent Kd” value [6] was 19.9 nM.
For “ACUUGUGAGUCGGCCGCCACUCACCGGUAGUGUCACUCGUUCACAAACAUGAGGAUCACCCAUGUGAGGACCGGGACAGUCGGGU”, the “apparent Kd” value [11] was 17.2 nM and the “apparent Kd” value [12] was 25.8 nM.
In the case of “AUUCCAAUAGGAUAUACAUGAGGAUCACCCAUGUGAUGAGCCCGUAAGACAGACGUCAGUAGAAGGAUUAGGAA”, the “apparent Kd” value [5] was 24.5 nM and the “apparent Kd” value [6] was 31.7 nM.
In the case of “GGAAUGUAAGGAUAUACCCGUAAGGUAGGGAUCGCAUCGGCGUAGAAGGUACAUGAGGAUCACCCAUGUUCAGC”, the “apparent Kd” value [5] was 7.78 nM and the “apparent Kd” value [6] was 7.97 nM.
For “AACGAAUGAGGAUAUACAUGAGGAUCACCCAUGUGAAAGGGAGGUUGAAGAUUUGACAGUAGAAGGCAUAUGAC”, the “apparent Kd” value [5] was 94.2 nM and the “apparent Kd” value [6] was 80 nM.
In the case of “CGACUGAAUAGGCAGUACACAUGAGGAUCACCCAUGUUAGCAAGAAGGCAAGAGCCAGCGGAGCUUGAGGAUAUUGAAGAUCUC”, the “apparent Kd” value [1] was 27.2 nM and the “apparent Kd” value [2] was 27.4 nM.
